Results on 16 molecules are retold here after PMC6957258 (Bioorganic & medicinal chemistry, 2013).

Read-outs that look alike come from different tables or passages of the source.

The target of assay [1] is T1, human TRPV1 (Homo sapiens, UniProt Q8NER1). In words: FLIPR antagonism of pH activation, hTRPV1 in CHO cells. It counts as cell-based. Particulars: read-out: IC50 [pH], inhibition of pH activation.
Assay [2] has as its system capsaicin-induced hypothermia. In words: Capsaicin-induced hypothermia in mice. The assay is classed as in vivo. The conditions noted are these: for inhibition of the effect of capsaicin on body temperature: 0.3 mg/Kg po 15 min before capsaicin 3 mg/Kg ip. In short, it runs like this: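 Mice, n = 5 per group. Body temperature (°C) was recorded after capsaicin challenge, with readings taken up to 60 min. Data are given as mean ± SEM and compared with vehicle-treated animals, with significance at p < 0.05.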

Assay [3] concerns CCI-induced cold allodynia (neuropathic pain model). The conditions noted are these: rat, po; cited from earlier work.
In assay [4] the target is T1, human TRPV1. In words: FLIPR antagonism of capsaicin. The assay is classed as cell-based.
The subject of assay [5] is capsaicin-induced hypothermia. Particulars: mice; cited from earlier work.

T1 sequence (Q8NER1 whole entry): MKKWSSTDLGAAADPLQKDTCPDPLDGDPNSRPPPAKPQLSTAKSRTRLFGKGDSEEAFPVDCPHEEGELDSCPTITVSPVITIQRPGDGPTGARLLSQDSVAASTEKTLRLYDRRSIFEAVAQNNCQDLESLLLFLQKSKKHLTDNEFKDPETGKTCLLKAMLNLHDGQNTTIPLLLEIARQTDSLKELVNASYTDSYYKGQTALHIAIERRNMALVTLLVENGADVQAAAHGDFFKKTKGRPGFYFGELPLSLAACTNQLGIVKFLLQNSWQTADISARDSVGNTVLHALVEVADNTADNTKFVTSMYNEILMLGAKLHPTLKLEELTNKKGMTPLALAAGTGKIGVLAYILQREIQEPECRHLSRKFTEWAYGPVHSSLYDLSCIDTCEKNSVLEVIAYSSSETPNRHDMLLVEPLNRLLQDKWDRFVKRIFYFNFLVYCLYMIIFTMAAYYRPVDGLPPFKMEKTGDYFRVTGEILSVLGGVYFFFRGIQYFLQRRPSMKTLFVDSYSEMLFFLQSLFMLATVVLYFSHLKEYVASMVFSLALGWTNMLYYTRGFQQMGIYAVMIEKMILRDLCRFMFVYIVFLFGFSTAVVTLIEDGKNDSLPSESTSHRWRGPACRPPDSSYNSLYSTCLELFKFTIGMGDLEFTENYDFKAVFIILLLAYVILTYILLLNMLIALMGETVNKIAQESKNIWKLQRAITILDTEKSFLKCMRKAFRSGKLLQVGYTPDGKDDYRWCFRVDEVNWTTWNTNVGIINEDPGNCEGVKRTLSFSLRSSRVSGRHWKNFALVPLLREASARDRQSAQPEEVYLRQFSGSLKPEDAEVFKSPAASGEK

The IC50 is the point on the concentration scale where inhibition reaches its midpoint. Turning to `C[C@@H](C(=O)NCc1ccc(C(F)(F)F)nc1SC1CCCCC1)c1ccc(NS(C)(=O)=O)c(F)c1` [24R, (R)-N-((2-(Cyclohexylthio)-6-(trifluoromethyl)pyridin-3-yl)methyl)-2-(3-fluoro-4-(methylsulfonamido)phenyl)propanamide], the IC50 at human TRPV1 [1] was over 1 µM.

For `C[C@H](C(=O)NCc1ccc(C(F)(F)F)nc1SC1CCCCC1)c1ccc(NS(C)(=O)=O)c(F)c1` [24S, (S)-N-((2-(Cyclohexylthio)-6-(trifluoromethyl)pyridin-3-yl)methyl)-2-(3-fluoro-4-(methylsulfonamido)phenyl)propanamide], the “effect on capsaicin-induced hypothermia” value in assay [2] was “blocked capsaicin-induced hypothermia”. Besides, the “inhibition of the effect of capsaicin on body temperature” value in assay [2] (at 15 min) is reported as “partial inhibition”; in assay [2] (at 30 min) it was “completely inhibited”.

In the case of `C[C@H](C(=O)NCc1ccc(C(C)(C)C)cc1)c1ccc(NS(C)(=O)=O)c(F)c1` [compound 1], the ED50 anti-allodynic efficacy in assay [3] is 26.6 mg/kg.

Take `CC1CCN(c2nc(C(F)(F)F)ccc2CNC(=O)[C@@H](C)c2ccc(NS(C)(=O)=O)c(F)c2)CC1` [compound 2]: the “fold better than prototype 1 for CAP antagonism” value at human TRPV1 [4] (ratio versus 1) was “approximately 100 fold”. Further, the “effect on capsaicin-induced hypothermia” value in assay [5] is on record as “blocked capsaicin-induced hypothermia”. Also, the ED50 anti-allodynic efficacy in assay [3] is 0.9 mg/kg.

With `CC(C(=O)NCc1ccc(C(F)(F)F)nc1SCC(F)(F)F)c1ccc(NS(C)(=O)=O)c(F)c1` (centres unmarked) [compound 11, 2-(3-Fluoro-4-(methylsulfonamido)phenyl)-N-((2-(2,2,2-trifluoroethylthio)-6-(trifluoromethyl)pyridin-3-yl)methyl) propanamide], at human TRPV1 [1], the half-maximal inhibitory concentration (IC50) is over 1 µM.

For `CC(C(=O)NCc1ccc(C(F)(F)F)nc1SCCC(=O)O)c1ccc(NS(C)(=O)=O)c(F)c1` (centres unmarked) [compound 20, 3-(3-((2-(3-Fluoro-4-(methylsulfonamido)phenyl)propanamido)methyl)-6-(trifluoromethyl)pyridin-2-ylthio) propanoic acid], the IC50 at human TRPV1 [1] was over 1 µM.

Consider `CC(C(=O)NCc1ccc(C(F)(F)F)nc1SCCC(=O)N1CCCC1)c1ccc(NS(C)(=O)=O)c(F)c1` (centres unmarked) [compound 22, 2-(3-Fluoro-4-(methylsulfonamido)phenyl)-N-((2-(3-oxo-3-(pyrrolidin-1-yl)propylthio)-6-(trifluoromethyl)pyridin-3-yl)methyl)propanamide], for which the IC50 on human TRPV1 [1] is over 1 µM.

For `CC(C(=O)NCc1ccc(C(F)(F)F)nc1SC1CCCC1)c1ccc(NS(C)(=O)=O)c(F)c1` (centres unmarked) [compound 23, N-((2-(Cyclopentylthio)-6-(trifluoromethyl)pyridin-3-yl)methyl)-2-(3-fluoro-4-(methylsulfonamido)phenyl)propanamide], the IC50 on human TRPV1 [1] was over 1 µM.

Consider `CC(C(=O)NCc1ccc(C(F)(F)F)nc1[S+]([O-])C1CCCCC1)c1ccc(NS(C)(=O)=O)c(F)c1` (centres unmarked) [compound 25, N-((2-(Cyclohexylsulfinyl)-6-(trifluoromethyl)pyridin-3-yl)methyl)-2-(3-fluoro-4-(methylsulfonamido)phenyl)propanamide], for which the IC50 on human TRPV1 [1] is over 1 µM.

For `CC(C(=O)NCc1ccc(C(F)(F)F)nc1S(=O)(=O)C1CCCCC1)c1ccc(NS(C)(=O)=O)c(F)c1` (centres unmarked) [compound 26, N-((2-(Cyclohexylsulfonyl)-6-(trifluoromethyl)pyridin-3-yl)methyl)-2-(3-fluoro-4-(methylsulfonamido)phenyl)propanamide], the IC50 on human TRPV1 [1] was over 1 µM.

Consider `CC(C(=O)NCc1ccc(C(F)(F)F)nc1SC1CCCCC1C)c1ccc(NS(C)(=O)=O)c(F)c1` (centres unmarked) [compound 28, 2-(3-Fluoro-4-(methylsulfonamido)phenyl)-N-((2-(2-methylcyclohexylthio)-6-(trifluoromethyl)pyridin-3-yl)methyl)propanamide], for which the IC50 on human TRPV1 [1] was over 1 µM.

With `CCC1CCC(Sc2nc(C(F)(F)F)ccc2CNC(=O)C(C)c2ccc(NS(C)(=O)=O)c(F)c2)CC1` (centres unmarked) [compound 29, N-((2-(4-Ethylcyclohexylthio)-6-(trifluoromethyl)pyridin-3-yl)methyl)-2-(3-fluoro-4-(methylsulfonamido)phenyl)propanamide], the IC50 on human TRPV1 [1] was over 1 µM.

As for `CC(C(=O)NCc1ccc(C(F)(F)F)nc1SCC1CCCCC1)c1ccc(NS(C)(=O)=O)c(F)c1` (centres unmarked) [compound 31, N-((2-(Cyclohexylmethylthio)-6-(trifluoromethyl)pyridin-3-yl)methyl)-2-(3-fluoro-4-(methylsulfonamido)phenyl)propanamide], the “fold less potent than 24” value at human TRPV1 [4] (ratio of Ki(CAP) versus 24) was determined as 2.5 fold.

For the molecule `CC(C(=O)NCc1ccc(C(F)(F)F)nc1SCc1ccco1)c1ccc(NS(C)(=O)=O)c(F)c1` (centres unmarked) [compound 37, 2-(3-Fluoro-4-(methylsulfonamido)phenyl)-N-((2-(furan-2-ylmethylthio)-6-(trifluoromethyl)pyridin-3-yl)methyl)propanamide], the IC50 at human TRPV1 [1] was over 1 µM.

Take `CC(C(=O)NCc1ccc(C(F)(F)F)nc1SCc1cccs1)c1ccc(NS(C)(=O)=O)c(F)c1` (centres unmarked) [compound 38, 2-(3-Fluoro-4-(methylsulfonamido)phenyl)-N-((2-(thiophen-2-ylmethylthio)-6-(trifluoromethyl)pyridin-3-yl)methyl)propanamide]: at human TRPV1 [1], the IC50 was over 1 µM.

On to `CC(C)C[C@H](CN)CC(=O)O` [pregabalin], for which the ED50 anti-allodynic efficacy in assay [3] was 42.2 mg/kg.
